Here are results for 7 compounds from PubChem BioAssay.

Broadly, the inhibition is the drop in the measured response relative to a control, in per cent.

Test [1] is described as follows: inhibitors of TNFa-induced NFkB p65 translocation, primary screen, imaging, HUVEC, MLSMR starter and 10KST1 sets (AID 438;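 active = inhibition above 20% together with a positive visual image hit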;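 note: compound added about 3h40 before a 20 min TNFalpha stimulation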;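 for inhibition: signal is the nuclear over cytoplasmic p65 intensity ratio per well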). The conditions noted are these: HUVEC TNFa-induced p65 nuclear translocation; cell count: measured here: nuclei count (cytotoxicity indicator), at 2.08 µM; inhibition: at 2 µM, stronger effect = higher value, 0% TNFa-plus-vehicle, 100% no-TNFa wells.
A short description of test [2]: endothelial E-selectin expression blockers – imaging, HUVEC, immunofluorescence, MLSMR starter and 10KST1 sets, primary screen (AID 487;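 active = visually confirmed hit in the image check and inhibition above 20%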;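 for inhibition: signal is fraction of cell area covered by stained E-selectin grains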;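 for nuclei count: 100% = median nuclei count of all wells on the same plate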). The note with it: HUVEC TNFalpha-induced E-selectin immunofluorescence imaging, at 2 µM; inhibition: stronger effect = higher value; nuclei count: measured here: cell number, toxicity.
A short description of test [3]: Primary imaging screen for DUSP6 inhibitors that restore phospho-Erk in transfected HeLa cells, chemical complementation (AID 609;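 active = compounds giving at least 50% inhibition in the cell-based MKP-3 phosphatase rescue imaging test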;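 for inhibition: phospho-Erk level distribution per well compared with pooled transfected vehicle control wells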). The note with it: HeLa MKP-3 transfected, phospho-Erk imaging KS statistic, at 10 µM, cells stimulated with TPA for 15 min.
In test [4] the target is Dual specificity protein phosphatase 6 (Homo sapiens) (UniProt Q16828). The description is as above. The conditions noted are these: HeLa MKP-3 transfected, phospho-Erk imaging KS statistic; at 10 µM; stronger effect = higher value; cells stimulated with TPA for 15 min.
Test [5] addresses Voltage-gated potassium channel subunit beta-2 (Rattus norvegicus) (UniProt P62483). In words: inhibitors of rat Kvbeta2 reductase activity – biochemical, NADPH fluorescence, primary screen (AID 622;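 active = fluorescence slope higher than the sample average by over 3 SD, cut at about -0.22 in these data, passing the limit was not always enough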;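 note: slope of raw intensity against log time taken from 70 to 1610 s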). The conditions noted are these: recombinant KvBeta, 4-cyanobenzaldehyde reduction, at 10 µM, stronger effect = higher value.
The target is the same in test [6]. Description: enhancers of rat Kvbeta2 NADPH turnover – biochemical, NADPH fluorescence, primary screen (AID 623;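 active = NADPH fluorescence slope more negative than the mean of all samples by about 3 SD, 99.7% confidence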;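 note: fluorescence intensity change per second fitted from 20 to 320 s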). The note with it: Recombinant KvBeta, NADPH fluorescence decrease slope, 10 min; at 10 µM; stronger effect = lower value.
The target of test [7] is Muscarinic acetylcholine receptor M4 (Homo sapiens) (UniProt P08173). In words: M4-linked GIRK flux change, two-sided – cell-based, HEK293 M4/GIRK, thallium flux, BTC-AM, M4 allosteric agonist project, primary screen (AID 625;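 active = fluorescence slope after compound addition differing from the mean of all tested samples at 99.7% confidence, mostly higher but some lower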;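 note: thallium influx through GIRK channels coupled to M4 in HEK293 cells with BTC-AM dye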). The note with it: at 10 µM, actives lie on both sides. An outline of the steps: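 Material: M4/GIRK1/GIRK2 stable HEK293 cell line. Medium: pH 7.3 thallium assay buffer. Dosing: single compound concentration, 10 µM final. Schedule: 1 h dye loading, 2 min kinetic read. Measured by: kinetic fluorescence with BTC-AM dye. Read-out: post-addition slope, 15–24 s, of baseline-normalized fluorescence. Benchmarks: carbachol and DMSO controls.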

Test [8] is described as follows: inhibitors of larval lipid processing in zebrafish, primary screen, whole organism, PED6 fluorescence, gall bladder and intestine (AID 686;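 active = a full or partial loss of lipid-probe fluorescence in the fish gall bladder, intestine or both, judged by eye; inactive = no fluorescence loss, or compound toxic to the fish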;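 note: larvae 5 to 7 days old with five fish per well; signal comes from phospholipase A2 cleavage of quenched PED6 carried via bile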). The note with it: Zebrafish larvae PED6 lipid processing, fluorescence scoring; screened at 20 µM (by protocol). A digest of the protocol: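 System: live zebrafish larvae aged 5-7 days, whole organism; measure: graded gall bladder and intestinal fluorescence inhibition per well; incubation: overnight exposure; reagent: ingested quenched lipid PED6 at 100 nM; signal: By-eye fluorescence microscopy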

A short description of test [9]: loss of swimming-algae plug formation – whole organism, Chlamydomonas reinhardtii, WT vs cilia-less mutant, absorbance, 96-well, primary screen (AID 463189).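 Note: 0% = wild type cc124 cells in DMSO and 100% = ciliumless bld1 mutant cells.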 The note with it: Chlamydomonas reinhardtii gravitaxis, OD600 absorbance, 2 days; at 10 µM; stronger effect = higher value.
The mark [10] stands for this setting: measured here: cell density z-score.
Setting [11] is: measured here: nuclear c-Myc green intensity z-score.
Setting [12] is: measured here: nuclear pErk red intensity z-score, stronger effect = higher value.

The source made the active and inactive calls.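 Rule for the calls, unless noted: active = inhibition at or above 50% relative to wild type and mutant plate controls; inactive = inhibition below 50%.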

Muscarinic acetylcholine receptor M4 (Homo sapiens), sequence (P08173 whole entry, looked up): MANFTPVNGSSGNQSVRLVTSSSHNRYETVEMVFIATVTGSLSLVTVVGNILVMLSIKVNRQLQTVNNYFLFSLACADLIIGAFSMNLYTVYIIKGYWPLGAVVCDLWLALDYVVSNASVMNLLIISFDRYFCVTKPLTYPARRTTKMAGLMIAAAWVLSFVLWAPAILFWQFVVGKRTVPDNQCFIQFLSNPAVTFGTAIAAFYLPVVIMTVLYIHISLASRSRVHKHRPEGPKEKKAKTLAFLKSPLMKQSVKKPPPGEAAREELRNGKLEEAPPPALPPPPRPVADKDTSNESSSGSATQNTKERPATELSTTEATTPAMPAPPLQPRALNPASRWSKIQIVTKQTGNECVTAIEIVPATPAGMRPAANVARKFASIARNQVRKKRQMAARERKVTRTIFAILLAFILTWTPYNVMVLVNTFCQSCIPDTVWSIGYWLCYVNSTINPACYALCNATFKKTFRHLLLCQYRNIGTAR
Voltage-gated potassium channel subunit beta-2 (Rattus norvegicus), sequence (P62483 whole entry, looked up): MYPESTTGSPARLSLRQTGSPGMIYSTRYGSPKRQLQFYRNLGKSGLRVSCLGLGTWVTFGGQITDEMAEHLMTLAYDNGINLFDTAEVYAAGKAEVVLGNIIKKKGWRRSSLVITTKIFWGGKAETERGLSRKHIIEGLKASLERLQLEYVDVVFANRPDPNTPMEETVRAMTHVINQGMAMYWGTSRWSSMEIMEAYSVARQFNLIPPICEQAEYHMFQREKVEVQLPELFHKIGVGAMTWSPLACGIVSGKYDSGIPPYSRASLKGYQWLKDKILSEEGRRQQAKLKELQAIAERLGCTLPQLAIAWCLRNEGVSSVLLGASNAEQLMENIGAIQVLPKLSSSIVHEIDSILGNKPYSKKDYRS
Dual specificity protein phosphatase 6 (Homo sapiens), sequence (Q16828 whole entry, looked up): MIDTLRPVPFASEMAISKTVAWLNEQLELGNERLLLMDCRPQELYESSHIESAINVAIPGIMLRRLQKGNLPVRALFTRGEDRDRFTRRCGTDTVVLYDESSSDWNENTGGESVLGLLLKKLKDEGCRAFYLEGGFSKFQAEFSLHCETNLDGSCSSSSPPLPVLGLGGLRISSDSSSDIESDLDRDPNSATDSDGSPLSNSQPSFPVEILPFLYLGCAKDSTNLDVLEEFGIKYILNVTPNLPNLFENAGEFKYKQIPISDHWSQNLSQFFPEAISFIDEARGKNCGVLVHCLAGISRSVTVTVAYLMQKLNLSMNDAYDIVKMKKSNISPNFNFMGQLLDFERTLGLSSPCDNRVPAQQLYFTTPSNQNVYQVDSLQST

As to `COc1ccc(Nc2cc(C)nc(-n3nc(C)cc3C)n2)cc1`, in test [1], the cell count is 454. Also, the inhibition in [1] is 12% (inactive); in [2] it was -182% (inactive); in test [4], -3.95% (inactive); in test [9], 45% (inactive). This compound also had a nuclei count in test [2] of 127%. Moreover, the z-score is -0.499 in test [3] (setting [10]), -0.357 in [3] (setting [11]) and -1.13 in test [3] (setting [12]). For the same compound, the fluorescence slope was -0.427 (inactive) in [5] and 0.00507 (inactive) in [7]. The NADPH fluorescence slope in test [6] is -2.8e-05 (inactive). The result in test [8] was inactive.
Take `Nc1nnnn1/N=C/c1cccs1`: the cell count in [1] is 656. In addition, the inhibition was -4.7% (inactive) in test [1], -50.1% (inactive) in [2], -8.95% (inactive) in test [4] and 17.8% (inactive) in [9]. The same compound gave a nuclei count in test [2] of 124%. Besides, the z-score in [3] (setting [10]) was -0.3; in test [3] (setting [11]) it was -1.24; in test [3] (setting [12]), -0.836. Besides, the fluorescence slope is -0.483 (inactive) in [5] and 0.00656 (inactive) in test [7]. The NADPH fluorescence slope in test [6] was -6.6e-05 (inactive). The compound was classed as inactive in [8].
As to `COC(=O)CC1=C(C(=O)OC)C(c2cccc(OCC(N)=O)c2)C(C#N)=C(N)O1` (stereo unspecified), in test [1], the cell count amounted to 723. In addition, the inhibition was -1% (inactive) in test [1], -67.7% (inactive) in test [2], 27.5% (inactive) in test [4] and 12% (inactive) in [9]. The compound also showed a nuclei count in test [2] of 186%. The z-score is -1.4 in [3] (setting [10]), 0.109 in test [3] (setting [11]) and 1.84 in test [3] (setting [12]). The figures for the fluorescence slope in test [5] and in [7] were -0.432 (inactive) and 0.00612 (inactive), respectively. In [6], the NADPH fluorescence slope was -7e-05 (inactive). For the same compound, in [8], the compound was called inactive.
Regarding `C=CCOc1ccc(C2/C(=C(\O)c3ccc(F)cc3)C(=O)C(=O)N2CCCN(C)C)cc1` (stereo unspecified), the cell count in test [1] came out at 672. The inhibition was -13.7% (inactive) in test [1], -142% (inactive) in [2], 4.25% (inactive) in [4] and 14.7% (inactive) in test [9]. In addition, the nuclei count in test [2] stood at 172%. For the same compound, the z-score was 1.58 in test [3] (setting [10]), 1.06 in test [3] (setting [11]) and -0.378 in test [3] (setting [12]). For the same compound, the fluorescence slope in [5] was -0.451 (inactive); in test [7] it was 0.00492 (inactive). In addition, in test [6], the NADPH fluorescence slope is -4.3e-05 (inactive). For the same compound, the compound was called inactive in [8].
On to `O=C1c2ccccc2-c2onc3ccc(NCc4ccco4)c1c23`, for which, in test [1], the cell count worked out at 705. Further, the inhibition in [1] was -2.6% (inactive); in test [2] it was -23.9% (inactive); in test [4], 10.9% (inactive); in [9], -2.14% (inactive). Besides, the nuclei count in test [2] stood at 118%. Moreover, the z-score in test [3] (setting [10]) was 0.599; in [3] (setting [11]) it was -0.783; in test [3] (setting [12]), 0.692. Further, the fluorescence slope in test [5] is -0.14 (inactive); in test [7] it was 0.000102 (inactive). The NADPH fluorescence slope in [6] is 1.2e-05 (inactive). Further, the outcome in test [8] was “active; no signal in gallbladder and intestine”.
Regarding `Cc1cc(O)ccc1-c1cnc2ccccc2n1`, the cell count in test [1] worked out at 695. Further, the inhibition in [1] was 2% (inactive); in [2], -163% (inactive); in [4], -6.06% (inactive); in test [9], -11.2% (inactive). For the same compound, the nuclei count in test [2] amounted to 166%. Moreover, the z-score is -0.391 in test [3] (setting [10]), 1.61 in [3] (setting [11]) and 0.545 in test [3] (setting [12]). Further, the fluorescence slope in test [5] is -0.482 (inactive); in test [7], 0.00527 (inactive). Further, the NADPH fluorescence slope in test [6] was -6.2e-05 (inactive). Also, in [8], the result was inactive.
With `CC(NC(=O)Nc1nnc(C(F)(F)F)s1)(C(F)(F)F)C(F)(F)F`, the cell count in [1] came out at 640. Moreover, the inhibition in test [1] is 3.6% (inactive); in [2] it was -157% (inactive); in test [4], 1.63% (inactive); in test [9], 1.97% (inactive). The nuclei count in test [2] is 149%. Further, the z-score in test [3] (setting [10]) was -0.473; in test [3] (setting [11]), 0.624; in test [3] (setting [12]), 0.273. Further, the fluorescence slope in [5] was -0.465 (inactive); in test [7], 0.00252 (inactive). In addition, the NADPH fluorescence slope in [6] is -5.5e-05 (inactive). Besides, the outcome in [8] was “inactive; toxic”.
